The values below come from ChEMBL document CHEMBL1123757, “Selective thromboxane synthetase inhibitors and antihypertensive agents. New derivatives of 4-hydrazino-5H-pyridazino[4,5-b]indole, 4-hydrazinopyridazino[4,5-a]indole, and related compounds” (J Med Chem, 1987).

What all share (assay type): functional, Artery
Experiment [1] has as its system Rattus norvegicus. Put plainly: Percent fall in systolic blood pressure, directly measured on carotid (iv on the jugular vein) of spontaneously hypertensive rats at 1 mg/kg after 45 minutes. An outline of the steps:
(§1)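 Anesthetized (sodium pentobarbital, 70 mg/kg) male and female Okamoto SHR, 8 weeks old, 300–350 g. Given iv into the jugular vein in normal saline. Arterial pressure and cardiac rhythm are recorded directly from the carotid by polygraph at set times after dosing. Each is expressed as percent change from the pre-dose control value.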

In experiment [2] the test system is Rattus norvegicus. The experiment can be described thus: Percent fall in systolic blood pressure, directly measured on carotid (iv on the jugular vein) of spontaneously hypertensive rats at 1 mg/kg after 10 minutes. The essentials:
as §1

Experiment [3] concerns Rattus norvegicus. The experiment can be described thus: Percent fall in systolic blood pressure, directly measured on carotid (iv on the jugular vein) of spontaneously hypertensive rats at 1 mg/kg after 75 minutes. An outline of the steps:
as §1

Experiment [4] concerns Rattus norvegicus. Put plainly: Percent fall in systolic blood pressure, directly measured on carotid (iv on the jugular vein) of spontaneously hypertensive rats at 1 mg/kg after 60 minutes. An outline of the steps:
as §1

In experiment [5] the test system is Rattus norvegicus. The experiment can be described thus: Percent fall in systolic blood pressure, directly measured on carotid (iv on the jugular vein) of spontaneously hypertensive rats at 1 mg/kg after 90 minutes. The essentials: as §1
The test system of experiment [6] is Rattus norvegicus. The experiment can be described thus: Percent fall in systolic blood pressure, directly measured on carotid (iv on the jugular vein) of spontaneously hypertensive rats at 1 mg/kg after 5 minutes. An outline of the steps: as §1
Experiment [7] concerns Rattus norvegicus. The experiment can be described thus: Percent fall in systolic blood pressure, directly measured on carotid (iv on the jugular vein) of spontaneously hypertensive rats at 1 mg/kg after 30 minutes. An outline of the steps:
as §1

The test system of experiment [8] is Rattus norvegicus. The experiment can be described thus: Percent fall in systolic blood pressure, directly measured on carotid (iv on the jugular vein) of spontaneously hypertensive rats at 1 mg/kg after 15 minutes. An outline of the steps:
as §1

Take `NNc1[nH]ncc2c3cc(O)ccc3nc1-2`: the “Decrease in blood pressure” value in experiment [1] was 56%; in experiment [2], 44%; in experiment [3], 56%; in experiment [4] it was 67%; in experiment [5], 56%; in experiment [6], 33%. The “Decrease in blood pressure” value in experiment [7] was 56%; in experiment [8], 60%.
